{"data": "Results collected from several papers", "note": "Lines come from different studies, so protocols differ."}
{"Structure (SMILES)": "COCC(=O)N1CCC[C@H](C(=O)NCc2nc(-c3ccc(C#N)cc3)cs2)C1", "medium": "Caco-2", "endpoint": "efflux ratio", "value": 2.2}
{"Structure (SMILES)": "Cc1cc(-c2nccc3c2ccn3CC(=O)Nc2ccc(-c3cnccn3)cn2)ccn1", "host": "human", "medium": "plasma", "route": "oral", "dose": "40 mg", "setting": "single dose", "endpoint": "Cmax", "value": "0.345 µM"}
{"Structure (SMILES)": "CC(C)n1c(C2CCNCC2)nc2c([N+](=O)[O-])c(Br)c(Br)cc21", "host": "human", "medium": "plasma", "route": "oral", "dose": "75 mg", "setting": "patients", "endpoint": "Cmax", "value": "60.5 ng/mL"}
{"Structure (SMILES)": "COc1ccc2c(c1)CN(C(=O)CCN1CCC(Cc3ccccc3)CC1)CC[S@@+]2[O-]", "host": "male human", "medium": "plasma", "route": "intravenous", "dose": "0.15 mg/kg", "setting": "healthy volunteers", "endpoint": "Cmax", "value": "349 ng/mL"}
{"Structure (SMILES)": "COc1ccc(-c2c(Nc3ccccn3)[nH]c3c(C4=CCCCC4)c(-c4ccccc4)nn3c2=O)cc1", "host": "human", "medium": "plasma", "route": "oral", "dose": "400 mg once daily", "setting": "multiple doses, patients", "endpoint": "Cmax", "value": "3200 ng/mL"}
{"Structure (SMILES)": "CCOCC(=O)N1CCC[C@H](C(=O)NCc2nc(-c3ccc(C)nc3)cs2)C1", "medium": "Caco-2", "endpoint": "efflux ratio", "value": 3.8}
{"Structure (SMILES)": "CN(C)C(=O)c1cc2cnc(Nc3ccc(-c4ccc5c(=O)cc(N6CCOCC6)oc5c4)cc3)nc2n1C1CCCC1.Cl", "host": "BALB/c mouse", "medium": "plasma", "route": "oral", "dose": "20 mg/kg", "endpoint": "Tmax", "value": "54 min"}
{"Structure (SMILES)": "O=C(COc1ccc(Cl)cc1)NC12CC(c3nnc([C@H]4C[C@@H](OC(F)(F)F)C4)o3)(C1)C2", "host": "human", "medium": "plasma", "route": "oral", "dose": "200 mg", "setting": "multiple doses, once daily, steady state, healthy volunteers", "endpoint": "Cmax", "value": "16.2 µM"}
